We go through nine compounds from ChEMBL document CHEMBL2321668, “Aromatic bis-N-hydroxyguanidinium derivatives: synthesis, biophysical, and biochemical evaluations” (J Med Chem, 2013).

Structures can show the parent of a compound that is named as a salt. The source made the active and inactive calls. The calls are words filed in the database; no cut-off is given here. Bounds are passed on as bounds.

For orientation: IC50 means the concentration needed to halve the response being measured. A word on the ΔTm: it is the change in melting temperature against a reference sample. Broadly, the pKa is the pH at which an ionisable group is half protonated. High values mean a weaker acid or stronger base, low ones a stronger acid or weaker base.

Series [1] deals with HL-60. Put plainly: Cytotoxicity against human HL60 cells assessed as reduction in cell viability at 100 uM after 72 hrs by Alamar blue assay. The format is functional, cell-based. An outline of the steps:
(§1)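 HL-60 cells in log phase, 4 × 10^4 cells/well in RPMI/10% FBS, were treated with a 1:100 dilution of aqueous stocks (1% ddH2O vehicle), final 1–100 μM, for 72 h at 37 °C. AlamarBlue was added for 4.5 h in the dark and fluorescence read at 544/590 nm. Viability is blank-corrected and given as % of vehicle. IC50 comes from sigmoidal dose–response fits. Triplicate wells, at least three experiments.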
For orientation: The colour change of resazurin is a common sign of viable cells or microbes.

Series [2] relates to HL-60. Put plainly: Cytotoxicity against human HL60 cells assessed as reduction in cell viability after 72 hrs by Alamar blue assay. Format: functional, cell-based. Conditions: HL-60, 72 h. An outline of the steps: as §1
In series [3] the test system is Salmonidae. Put plainly: Binding affinity to salmon sperm DNA assessed as change in melting temperature at 15 uM by thermal denaturation assay.
The nature of series [4]: Binding affinity to poly(dA-dT)2 (unknown origin) assessed as change in melting temperature.
In series [5] the test system is MCF7. Put plainly: Cytotoxicity against human MCF7 cells assessed as reduction in cell viability after 72 hrs by Alamar blue assay. The format is functional, cell-based. Conditions: MCF7, 72 h. Put shortly: (§2)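 MCF-7 cells in MEM/10% FBS with nonessential amino acids, 10,000/well, were preincubated 24 h, then treated for 72 h at 37 °C with a 1:100 dilution of aqueous stocks (1% ddH2O vehicle). AlamarBlue was added for 4.5 h in the dark and fluorescence read at 544/590 nm. Viability is blank-corrected and given as % of vehicle. IC50 comes from a sigmoidal dose–response fit. Triplicate wells, at least three experiments.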

Series [6] can be described thus: Cytotoxicity against human Kelly cells assessed as reduction in cell viability after 72 hrs by Alamar blue assay. Format: functional, cell-based. Put shortly: (§3)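 Kelly neuroblastoma cells in RPMI/10% FBS, 6000/well, were preincubated 24 h, then given a 1:100 dilution of aqueous stocks (1% ddH2O vehicle) for 72 h at 37 °C. AlamarBlue was added for 4.5 h in the dark and fluorescence read at 544/590 nm. Viability is blank-corrected and given as % of vehicle. IC50 comes from a sigmoidal fit. Triplicate wells, at least three experiments.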

Series [7] in a line: Dissociation constant, pKa of the compound. Format: physicochemical.
Series [8] concerns MCF7. Nature of the series: Cytotoxicity against human MCF7 cells assessed as reduction in cell viability at 100 uM after 72 hrs by Alamar blue assay. Format: functional. An outline of the steps: as §2
Series [9] can be described thus: Cytotoxicity against human Kelly cells assessed as reduction in cell viability 50 uM after 72 hrs by Alamar blue assay. Format: functional. An outline of the steps:
as §3

Series [10] is described as follows: Cytotoxicity against human Kelly cells assessed as reduction in cell viability 40 uM after 72 hrs by Alamar blue assay. Format: functional. An outline of the steps: as §3
Series [11] can be described thus: Cytotoxicity against human Kelly cells assessed as reduction in cell viability 30 uM after 72 hrs by Alamar blue assay. Format: functional. An outline of the steps: as §3
The nature of series [12]: Cytotoxicity against human Kelly cells assessed as reduction in cell viability 100 uM after 72 hrs by Alamar blue assay. Format: functional. Put shortly: as §3
Series [13] deals with HL-60. Put plainly: Cell cycle arrest in human HL60 cells assessed as accumulation at preG1 phase at 50 uM by flow cytometric analysis. The format is functional, cell-based. The following applies: TDE = time-dependent effect.
The subject of series [14] is HL-60. Nature of the series: Cell cycle arrest in human HL60 cells assessed as accumulation at preG1 phase at 50 uM after 72 hrs by flow cytometric analysis (reference value: 2.21 +/- 0.57%). Format: functional. A general note: Flow cytometry measures light scatter and fluorescence of single cells or particles in a stream.
For series [15], the system named is HL-60. Nature of the series: Cell cycle arrest in human HL60 cells assessed as accumulation at Gn phase at 50 uM by flow cytometric analysis. Format: functional, cell-based. The following applies: TDE = time-dependent effect.
Series [16] relates to HL-60. Nature of the series: Cell cycle arrest in human HL60 cells assessed as accumulation at G2/M phase at 50 uM after 24 hrs by flow cytometric analysis (reference value: 16.73 +/- 0.59%). The format is functional.
For series [17], the system named is HL-60. Put plainly: Cell cycle arrest in human HL60 cells assessed as accumulation at G0/G1 phase at 50 uM after 48 hrs by flow cytometric analysis (reference value: 58.77 +/- 2.33%). The format is functional.
Series [18] has as its system HL-60. Nature of the series: Cell cycle arrest in human HL60 cells assessed as accumulation at G0/G1 phase at 50 uM by flow cytometric analysis. Format: functional, cell-based. The following applies: TDE = time-dependent effect.
In series [19] the test system is HL-60. Put plainly: Cell cycle arrest in human HL60 cells assessed as accumulation at Gn phase at 50 uM after 72 hrs by flow cytometric analysis (reference value: 3.43 +/- 0.48%). The format is functional.
Series [20] concerns HL-60. Put plainly: Cell cycle arrest in human HL60 cells assessed as accumulation at S phase at 50 uM after 48 hrs by flow cytometric analysis (reference value: 24.29 +/- 1.37%). The format is functional.
The test system of series [21] is HL-60. Nature of the series: Cell cycle arrest in human HL60 cells assessed as accumulation at Gn phase at 50 uM after 48 hrs by flow cytometric analysis (reference value: 3.02 +/- 0.56%). Format: functional.
For series [22], the system named is HL-60. Put plainly: Cell cycle arrest in human HL60 cells assessed as accumulation at G0/G1 phase at 50 uM after 24 hrs by flow cytometric analysis (reference value: 56.05 +/- 1.40%). The format is functional.
The subject of series [23] is HL-60. Nature of the series: Cell cycle arrest in human HL60 cells assessed as accumulation at preG1 phase at 50 uM after 24 hrs by flow cytometric analysis (reference value: 0.81 +/- 0.11%). Format: functional.
The test system of series [24] is HL-60. Nature of the series: Cell cycle arrest in human HL60 cells assessed as accumulation at G2/M phase at 50 uM after 72 hrs by flow cytometric analysis (reference value: 10.53 +/- 0.81%). Format: functional.
The subject of series [25] is HL-60. Nature of the series: Cell cycle arrest in human HL60 cells assessed as accumulation at G2/M phase at 50 uM by flow cytometric analysis. Format: functional, cell-based. The following applies: TDE = time-dependent effect.
Series [26] has as its system HL-60. Nature of the series: Cell cycle arrest in human HL60 cells assessed as accumulation at Gn phase at 50 uM after 24 hrs by flow cytometric analysis (reference value: 2.96 +/- 0.79%). Format: functional.
The test system of series [27] is HL-60. Put plainly: Cell cycle arrest in human HL60 cells assessed as accumulation at S phase at 50 uM after 72 hrs by flow cytometric analysis (reference value: 23.58 +/- 1.38%). Format: functional.
Series [28] concerns HL-60. Put plainly: Cell cycle arrest in human HL60 cells assessed as accumulation at G2/M phase at 50 uM after 48 hrs by flow cytometric analysis (reference value: 11.35 +/- 1.05%). Format: functional.
The test system of series [29] is HL-60. Put plainly: Cell cycle arrest in human HL60 cells assessed as accumulation at S phase at 50 uM after 24 hrs by flow cytometric analysis (reference value: 24.46 +/- 1.15%). Format: functional.
Series [30] deals with HL-60. Nature of the series: Cell cycle arrest in human HL60 cells assessed as accumulation at preG1 phase at 50 uM after 48 hrs by flow cytometric analysis (reference value: 1.41 +/- 0.32%). The format is functional.
For series [31], the system named is HL-60. Put plainly: Cell cycle arrest in human HL60 cells assessed as accumulation at G0/G1 phase at 50 uM after 72 hrs by flow cytometric analysis (reference value: 59.5 +/- 1.50%). Format: functional.
For series [32], the system named is HL-60. Nature of the series: Cell cycle arrest in human HL60 cells assessed as accumulation at S phase at 50 uM by flow cytometric analysis. Format: functional, cell-based. The following applies: TDE = time-dependent effect.
Series [33] has as its system DNA. Nature of the series: Binding affinity to calf thymus DNA assessed as change in melting temperature. Conditions: Bos taurus. Format: nucleic-acid assay.

Regarding `N/C(=N\O)Nc1ccc(C(=O)c2ccc(N/C(N)=N/O)cc2)cc1`, the result in [1] was inactive. The IC50 in [2] was greater than 100 µM. For the same compound, the ΔTm in series [3] is 0 °C.

Consider `N=C(N)c1ccc(-c2ccc(-c3ccc(C(=N)N)cc3)o2)cc1` [FURAMIDINE HYDROCHLORIDE], for which the IC50 in series [2] came out at 77.6 µM; in series [5] it was 92.8 µM; in series [6] it was 27.4 µM. Besides, in series [4], the ΔTm came to 26.2 °C. This compound returned a pKa in [7] of 10.4.

With `N/C(=N\O)Nc1ccc(NC(=O)c2ccc(N/C(N)=N/O)cc2)cc1`, in series [3], the ΔTm was 1 °C.

Turning to `Cl.N/C(=N\O)Nc1ccc(Oc2ccc(N/C(N)=N/O)cc2)cc1`, the Activity is given as 53% in [8]; 89.9% in series [9]; 86.4% in series [10]; 76.2% in series [11]; 95.8% in series [12]. The IC50 came out at 65.5 µM in series [2], 45.2 µM in series [5] and 12.2 µM in series [6]. The ΔTm in series [3] was found to be 1 °C. In series [7], this compound had a pKa of 8.3.

With `Cl.N/C(=N\O)Nc1ccc(Sc2ccc(N/C(N)=N/O)cc2)cc1`, the Activity in series [8] was 23.1%; in series [9] it was 95%; in series [10], 93.9%; in series [13], “tde”; in [14], 22.2%; in series [15] it was “tde”. In addition, the Activity in series [16] is 14.57%; in series [11], 79.4%; in series [17], 56.62%; in series [18], “tde”; in series [19], 2.1%; in series [20], 21.71%. Further, the Activity in [21] is 1.94%; in series [22] it was 55.9%; in series [23], 1.53%; in series [24], 14.54%; in [12], 96.8%; in [25], “tde”. In addition, the Activity in [26] is reported as 2.35%; in series [27] it was 15.99%; in series [28], 10.78%; in series [29] it was 25.85%; in [30] it was 6.44%; in series [31], 44.8%. Besides, the Activity result in series [32] was “tde”. The IC50 in series [2] is 46.4 µM; in series [5], greater than 100 µM; in series [6] it was 8.6 µM. The ΔTm in [3] turned out to be 1 °C.

Consider `Cl.N/C(=N\O)Nc1ccc(Cc2ccc(N/C(N)=N/O)cc2)cc1`, for which, in series [8], the Activity is 29.8%. The IC50 is 71.3 µM in [2] and greater than 100 µM in series [5]. Also, the ΔTm in series [3] is 0 °C.

Regarding `N/C(=N\O)Nc1ccc(CCc2ccc(N/C(N)=N/O)cc2)cc1`, the shift in melting temperature (ΔTm) in series [3] was determined as 0 °C.

In the case of `N=C(N)c1ccc(OCCCCCOc2ccc(C(=N)N)cc2)cc1`, in series [33], the ΔTm came to 10.7 °C.

For the compound `N/C(=N\O)c1ccc(OCCCCCOc2ccc(/C(N)=N/O)cc2)cc1`, in series [33], the ΔTm turned out to be 0.2 °C.
